Most compounds without a hit are left out; they make up all but 1% or so of the library.
thrombin 1536: blocks human thrombin protease activity. alpha-thrombin, Boc-VPR-AMC fluorogenic substrate cleavage. P00734. inhibition, % at 5 µM. actives 0.26% (n = 220,000);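 active = inhibition at or above 40%; inactive = inhibition below 40%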
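Material: Human alpha-thrombin protein | Buffer or medium: pH 7.5 Tris-saline with Tween 20 | Reagent: Boc-VPR-AMC substrate, 15 µM final | Schedule: Reaction at ambient temperature | Detection: AMC fluorescence at 355 nm excitation and 460 nm emission | Evaluation: Percent inhibition scaled between no-compound controls and no-enzyme blanks | Controls: no-compound enzyme wells and no-enzyme blanks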
FXIa inh 1536: factor XIa (human) inhibition; inhibition, % at 5 µM; P03951; purified FXIa, Boc-Glu-Ala-Arg-AMC fluorogenic substrate; actives 0.14% (n = 220,000);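 active = inhibition of at least 40%; inactive = inhibition below 40%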;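 also: fluorescence of freed AMC excited at 355 nm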
FXIIa inh 1536: blocks human coagulation factor XIIa protease activity; P00748; purified FXIIa, Boc-QGR-AMC fluorogenic substrate, 2 h; inhibition, % at 5 µM; actives 0.3% (n = 220,000); AID 800; in the data active = inhibition above about 40%
hK5 inh: inhibitors of human kallikrein 5 | recombinant hK5, fluorogenic AMC substrate cleavage | inhibition, % at 5 µM | actives 0.59% (n = 210,000);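 active = inhibition of 40% or more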
Target sequence (Q9Y337 67-293 limits assumed): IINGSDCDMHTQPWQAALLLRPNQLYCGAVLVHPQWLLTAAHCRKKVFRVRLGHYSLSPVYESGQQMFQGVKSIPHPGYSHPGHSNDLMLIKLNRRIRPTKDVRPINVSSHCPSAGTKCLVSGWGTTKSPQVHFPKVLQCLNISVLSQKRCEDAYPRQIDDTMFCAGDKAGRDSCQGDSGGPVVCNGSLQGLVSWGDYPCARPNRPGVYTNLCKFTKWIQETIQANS
Numbers stand for hits; 0 = inactive; - = no result given.

SMILES	thrombin 1536	FXIa inh 1536	FXIIa inh 1536	hK5 inh
Cc1ccc(S(=O)(=O)NC(=O)NCCc2ccccc2)cc1	0	0	0	-
O=C(NNC(=O)C(c1ccccc1)c1ccccc1)c1cccs1	104	0	0	56
CC(=O)Nc1ccc(S(=O)(=O)n2cnc3cc(C)c(C)cc32)cc1	104	0	0	92
CC(CCc1ccccc1)NC(=O)c1ccc(Cl)nc1 (stereo not given)	0	0	0	0
Brc1ccc(CNc2nc3ccccc3n2CCN2CCCCC2)cc1	0	0	0	0
O=C(COC(=O)CCN1C(=O)c2cccc([N+](=O)[O-])c2C1=O)NCc1ccccc1	0	0	0	42
O=C(CSc1nc(O)c(C2CCCCC2)c(=O)[nH]1)N1CCOCC1	0	0	0	0
O=C(Cn1[nH]c(=O)c2ccccc2c1=O)NNC(=O)c1ccccc1	0	0	0	0
COc1ccc(CCNC(=O)CSc2nnc(CNc3ccc(Cl)cc3)o2)cc1OC	0	0	0	0
CCOc1ccc(N(CC(=O)N/N=C/c2cccnc2)S(C)(=O)=O)cc1	0	0	0	0
O=C(Nc1ccc(Cl)cc1)/C(=C/c1ccc([N+](=O)[O-])cc1)c1nc2ccccc2s1	0	0	0	0
COCCNC(=O)c1ccc(NS(=O)(=O)c2cc(C)ccc2C)cc1	0	0	0	42
CCN1C(=O)c2n[nH]c(C(=O)OC)c2C1=O	0	0	43.7	90.1
Cc1ccc(C(=O)N/C(=C\c2ccc(-c3ccc([N+](=O)[O-])cc3)o2)C(=O)NC2CCS(=O)(=O)C2)cc1 (stereo not given)	0	0	0	0
O=C1Nc2c(c(=O)[nH]c(=O)n2-c2ccccc2)C1(Nc1ncccn1)C(F)(F)F (stereo not given)	0	0	0	156
COC(=O)c1c(NC(=O)c2ccc(Br)s2)sc2c1CCC2	0	0	55.2	0
Cc1cc(-c2ccccc2)nc(N(C)NC(=O)c2ccc(Cl)cc2)c1S(C)(=O)=O	0	0	0	0
CC12CN3CC(C)(CN(C1)C3c1cc(Br)ccc1O)C2=O (stereo not given)	0	0	0	0
CCOc1ccc(/C=C(\C#N)C(=O)c2c(C)[nH]c3ccccc23)cc1OC	0	0	0	0
Cc1ccc2c(c1)CC1(CN2C)C(=O)OC(C)(C)OC1=O	73	0	0	0
Cc1ccc(S(=O)(=O)NN2C(=O)/C(=C/c3cccs3)SC2=S)cc1	0	0	0	0
COc1ccccc1OCC(O)CN1C(=O)NC(C)(C)C1=O (stereo not given)	0	0	0	64
CCc1cccc(CC)c1NC(=O)c1cccc(N)c1	46	0	0	0
Cc1c(/C(O)=C2/C(=O)C(=O)N(CCN3CCOCC3)C2c2cccs2)cnn1-c1ccccc1 (stereo not given)	0	0	105	0
CCCC(=O)NNC(=O)c1ccoc1C	0	0	40	0
SMILES	thrombin 1536	FXIa inh 1536	FXIIa inh 1536	hK5 inh
Cc1nonc1CC(=O)N1CCCC(C(=O)c2ccc(Cl)cc2)C1 (stereo not given)	0	0	0	-
CCSc1nnc(NC(=O)[C@H](C)N2C(=O)C3CC=CCC3C2=O)s1 (stereo not given in full)	0	56	0	46
Cc1ccc(C)c2c(N)c3c(nc12)CCCCC3 (tested in a mixture with another compound)	0	0	0	0
Cc1occc1C(=O)Nc1ccccc1C(=O)O	0	0	0	0
Cc1ccc(C(=O)C(=O)c2ccc(C)c(N)c2)cc1N	0	53	40	0
O=C(c1noc2c1CCc1ccccc1-2)N1CCOCC1	0	0	0	72
Clc1ccc(-c2nc3ccccc3n2OCc2ccccc2)cc1	0	0	0	0
Cc1ccsc1/C=N/NC(=O)c1ccc2c(c1)OCCO2	0	0	46	0
CC1=CC(C)(C)[N+](C)=CN1c1ccccc1	0	0	0	0
Cc1oc(-c2ccccc2)nc1Cn1cccc1C1=NC(c2ccccc2)CO1 (stereo not given)	0	0	0	101
CC1=C(C(=O)Nc2ccccc2)C(c2ccc(O)cc2)N2C(=O)CSC2=N1 (stereo not given)	43	0	0	0
COc1ccc(NC(=O)C2CCCCN2S(=O)(=O)c2ccc(F)cc2)cc1 (stereo not given)	0	0	0	53.4
CCOC(=O)C1=C(C)C/C(=N\NC(=O)c2ccccc2O)CC1	0	0	0	0
Cc1nn2c(CN(C(=O)CN3CCOCC3)c3ccccc3)nnc2c2ccccc12	0	0	42	0
CN(Cc1ccon1)Cc1cn(C)nc1-c1cccc(Cl)c1	0	0	0	58
COC(=O)c1c(NC(=O)c2ccoc2C)sc2c1CCC2	0	0	0	0
CC12CN3CC(C)(CN(C1)C3c1ccc(Br)cc1)C2=O (stereo not given)	0	0	0	68
COC(=O)c1sccc1NC(=O)/C=C/c1c(Cl)cccc1Cl	0	0	40	0
Cc1ccccc1C([O-])=Nc1ccc[n+](-c2nc3ccccc3nc2NS(=O)(=O)c2ccccc2)c1	0	0	0	0
Nc1ccccc1SC1CC(=O)N(c2ccc3c(c2)OCCO3)C1=O (stereo not given)	0	0	0	0
N/C(=N\OC(=O)c1ccc(Cl)c(Cl)c1)c1ccccn1	0	0	0	0
Cc1cccc(NC(=S)NC(=O)/C=C/c2ccccc2)n1	50	0	0	0
O=C(NNC(=O)c1cccs1)c1ccc(Br)o1	0	43	0	0
CCNc1nc(SC(C)C(=O)OC)nc(N2CCOCC2)n1 (stereo not given)	0	0	0	115
COc1ccc(S(=O)(=O)N2CCCC2C(=O)Nn2cnnc2)cc1 (stereo not given)	0	0	43.3	0
SMILES	thrombin 1536	FXIa inh 1536	FXIIa inh 1536	hK5 inh
Cc1ccc(NCc2cccnc2)c(Br)c1	0	0	0	46.7
Fc1ccc(Cn2cccc2C2=NC(c3ccccc3)CO2)cc1 (stereo not given)	0	0	0	0
Cc1ccc(S(=O)(=O)N2CCCC2C(=O)Nn2cnnc2)cc1 (stereo not given)	0	0	0	0
CCC(=O)Nc1ccc(C(=O)CSc2nc3ccccc3cc2CC)cc1	104	0	0	60
O=C(Nc1ccc(Cl)cc1)Nc1nc(-c2ccccc2O)cs1	0	53	0	0
O=C(Nc1cccc(-c2nnn(CC(=O)N3CCc4ccccc4C3)n2)c1)C1CCC1	0	0	0	0
CCN1C(=O)/C(=C/N(C(C)=O)c2ccccc2)N(c2ccccc2)C1=S	76.2	0	0	50.4
CCc1cccc(CC)c1NC(=O)c1ccccc1	0	0	0	0
CCOc1ccc(S(=O)(=O)N2CCCCC2)c2ccccc12	0	0	0	0
CCCc1nc(NC(C)=O)c(C#N)c(-c2ccco2)c1CC	40	0	0	0
Cc1cc(NC(=O)c2coc(=O)c(Br)c2)ccc1C(C)C	0	0	0	0
CN(c1ncc(C(F)(F)F)cc1Cl)N1C(=O)c2cccc([N+](=O)[O-])c2C1=O	0	0	0	47

Screening results deposited in PubChem by PCMD.
